Measured values as given in ChEMBL document CHEMBL1136016, “Synthesis, biological activity, and molecular modeling investigation of new pyrazolo[4,3-e]-1,2,4-triazolo[1,5-c]pyrimidine derivatives as human A(3) adenosine receptor antagonists” (J Med Chem, 2002).
Blank lines part the entries; values can stand above or below the molecule they belong to.

Columns and labels:
[1] = biological target: Adenosine receptors; A2b & A3 (Homo sapiens) (UniProt P29275+P0DMS8); assay: Selectivity ratio (h2B/hA3); format: protein assay
[2] = biological target: T1, Adenosine receptor A1 (Homo sapiens, UniProt P30542); assay: Displacement of [3H]DPCPX from human Adenosine A1 receptor expressed in CHO cells; range 330-478; format: cell-based
T1 sequence (P30542 whole entry): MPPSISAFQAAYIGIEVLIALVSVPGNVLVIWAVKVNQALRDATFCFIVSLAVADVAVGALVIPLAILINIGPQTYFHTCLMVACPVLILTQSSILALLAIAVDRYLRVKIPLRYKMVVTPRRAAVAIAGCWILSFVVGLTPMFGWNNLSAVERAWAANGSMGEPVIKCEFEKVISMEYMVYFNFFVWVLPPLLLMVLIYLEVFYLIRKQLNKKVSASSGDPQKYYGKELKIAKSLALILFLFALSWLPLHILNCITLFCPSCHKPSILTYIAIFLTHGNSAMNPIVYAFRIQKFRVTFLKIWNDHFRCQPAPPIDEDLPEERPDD
Method in brief: (§1)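 Human recombinant A1 receptor in CHO cell membranes, resuspended in 50 mM Tris HCl pH 7.4. Displacement run 120 min at 25 °C with 1 nM [3H]DPCPX, 50 µg protein per assay, and at least six to eight test concentrations. Nonspecific binding defined with CHA. Bound and free separated on glass-fiber filters; filter radioactivity counted. n = 3-6.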

[3] = biological target: T2, Adenosine receptor A2a (Homo sapiens, UniProt P29274); assay: Displacement of [3H]SCH-58261 from human Adenosine A2A receptor expressed in HEK293 cells; range 24-48; format: cell-based
[4] = biological target: T3, Adenosine receptor A3 (Homo sapiens, UniProt P0DMS8); assay: biochemical
T3 sequence (P0DMS8 whole entry): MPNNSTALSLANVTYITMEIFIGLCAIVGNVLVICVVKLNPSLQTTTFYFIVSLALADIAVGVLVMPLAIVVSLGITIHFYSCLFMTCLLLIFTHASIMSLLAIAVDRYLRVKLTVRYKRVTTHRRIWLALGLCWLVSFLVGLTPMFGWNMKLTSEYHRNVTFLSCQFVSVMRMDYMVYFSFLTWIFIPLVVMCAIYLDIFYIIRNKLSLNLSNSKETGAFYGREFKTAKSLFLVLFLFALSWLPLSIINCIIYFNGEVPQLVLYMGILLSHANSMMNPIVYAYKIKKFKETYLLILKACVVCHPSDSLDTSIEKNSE

[5] = biological target: Adenosine receptors; A1 & A3 (Homo sapiens) (UniProt P30542+P0DMS8); assay: Selectivity ratio (hA1/hA3); format: protein assay
[6] = biological target: T4, Adenosine receptor A2b (Homo sapiens, UniProt P29275); assay: Displacement of [3H]DPCPX from human Adenosine A2B receptor expressed in HEK293 cells; range 115-161; format: cell-based
T4 sequence (P29275 whole entry): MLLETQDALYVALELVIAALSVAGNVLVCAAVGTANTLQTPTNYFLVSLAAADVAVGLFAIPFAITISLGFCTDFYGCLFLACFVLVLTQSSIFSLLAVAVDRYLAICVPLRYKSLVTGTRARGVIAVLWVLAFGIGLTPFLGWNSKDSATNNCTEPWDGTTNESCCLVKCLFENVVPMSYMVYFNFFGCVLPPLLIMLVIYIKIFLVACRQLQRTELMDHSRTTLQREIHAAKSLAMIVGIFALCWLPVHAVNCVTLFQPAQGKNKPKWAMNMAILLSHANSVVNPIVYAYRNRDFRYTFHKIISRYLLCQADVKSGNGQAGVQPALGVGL
Method in brief: (§2)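 HEK-293 membranes expressing the human receptor were incubated 60 min at 25 °C. Six to eight test concentrations were used. Nonspecific binding was set with NECA. n = 3-6.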

[7] = biological target: T1, Adenosine receptor A1; assay: Displacement of [3H]DPCPX from human Adenosine A1 receptor expressed in CHO cells; range 724-889; format: cell-based; method in brief: as §1
[8] = biological target: T4, Adenosine receptor A2b; assay: Displacement of [3H]DPCPX from human Adenosine A2B receptor expressed in HEK293 cells; range 37-63; format: cell-based; method in brief: as §2
[9] = biological target: T2, Adenosine receptor A2a; assay: Displacement of [3H]SCH-58261 from human Adenosine A2A receptor expressed in HEK293 cells; range 511-648; format: cell-based
[10] = biological target: T3, Adenosine receptor A3; assay: biochemical; remark: listed apart in the source
[11] = biological target: T2, Adenosine receptor A2a; assay: Displacement of [3H]SCH-58261 from human Adenosine A2A receptor expressed in HEK293 cells; range 71-111; format: cell-based
[12] = biological target: T1, Adenosine receptor A1; assay: Displacement of [3H]DPCPX from human Adenosine A1 receptor expressed in CHO cells; range 156-258; format: cell-based
[13] = biological target: T3, Adenosine receptor A3; assay: biochemical; remark: listed apart in the source
[14] = biological target: T4, Adenosine receptor A2b; assay: Displacement of [3H]DPCPX from human Adenosine A2B receptor expressed in HEK293 cells; range 116-134; format: cell-based
Method in brief: (§3)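 Membranes from HEK-293 cells with human recombinant A2B receptor. Incubation 60 min at 25 °C in 50 mM Tris HCl, 10 mM MgCl2, 1 mM EDTA, 0.1 mM benzamidine, pH 7.4, with 2 IU/mL adenosine deaminase and 40 nM [3H]DPCPX. At least six to eight test concentrations. Nonspecific binding defined with NECA. n = 3-6.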

[15] = biological target: T3, Adenosine receptor A3; assay: biochemical; remark: listed apart in the source
[16] = biological target: T4, Adenosine receptor A2b; assay: Displacement of [3H]DPCPX binding at human Adenosine A2B receptor expressed in HEK293 cells; format: cell-based; method in brief: as §3
[17] = biological target: T1, Adenosine receptor A1; assay: Displacement of [3H]DPCPX from human Adenosine A1 receptor expressed in CHO cells; format: cell-based; method in brief: as §1
[18] = biological target: T2, Adenosine receptor A2a; assay: Displacement of [3H]SCH-58261 from human Adenosine A2A receptor expressed in HEK293 cells; range 240-388; format: cell-based
[19] = biological target: T2, Adenosine receptor A2a; assay: Displacement of [3H]SCH-58261 from human Adenosine A2A receptor expressed in HEK293 cells; range 140-186; format: cell-based
[20] = biological target: T3, Adenosine receptor A3; assay: Displacement of [3H]MRE3008-F20 from human Adenosine A3 receptor expressed in HEK cells; range 0.71-0.91; format: cell-based, HEK293
[21] = biological target: T3, Adenosine receptor A3; assay: Inhibition of IB-MECA agonist-mediated cAMP production in CHO cell membranes expressing human Adenosine A3 receptor; range 5.5-10.9; format: functional, cell-based
Method in brief: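 Human A3-CHO membranes (in 50 mM Tris HCl, 10 mM MgCl2, 1 mM EDTA, pH 7.4) were preincubated for 10 min at 37 °C with 5 µM GTP, 0.5 mM Ro 20-1724 and 2.0 IU/mL adenosine deaminase. IB-MECA (100 nM) or antagonist was then added with 1 mM ATP and forskolin for 10 min. The reaction was stopped by 2 min boiling. cAMP was measured by [3H]cAMP competitive protein binding using beef adrenal binding protein, 150 min at 4 °C.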

[22] = biological target: T4, Adenosine receptor A2b; assay: Displacement of [3H]DPCPX from human Adenosine A2B receptor expressed in HEK293 cells; range 213-296; format: cell-based
Method in brief: (§4)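 Competition binding on membranes of HEK-293 cells carrying recombinant human A2B receptor. Incubation 60 min at 25 °C in 50 mM Tris HCl pH 7.4 with 10 mM MgCl2, 1 mM EDTA, 0.1 mM benzamidine and 2 IU/mL adenosine deaminase. Radioligand 40 nM [3H]DPCPX, at least six to eight test concentrations. NECA defined nonspecific binding. Bound ligand separated on glass-fibre filters and counted; n = 3-6.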

[23] = biological target: T1, Adenosine receptor A1; assay: Displacement of [3H]DPCPX from human Adenosine A1 receptor expressed in CHO cells; range 406-616; format: cell-based
[24] = biological target: T4, Adenosine receptor A2b; assay: Displacement of [3H]DPCPX from human Adenosine A2B receptor expressed in HEK293 cells; range 49-77; format: cell-based; method in brief: as §4
[25] = biological target: T3, Adenosine receptor A3; assay: Displacement of [3H]MRE3008-F20 from human Adenosine A3 receptor expressed in HEK cells; range 0.61-0.83; format: cell-based, HEK293
[26] = biological target: T2, Adenosine receptor A2a; assay: Displacement of [3H]SCH-58261 from human Adenosine A2A receptor expressed in HEK293 cells; range 103-142; format: cell-based
[27] = biological target: T1, Adenosine receptor A1; assay: Displacement of [3H]DPCPX from human Adenosine A1 receptor expressed in CHO cells; range 245-370; format: cell-based

T2 sequence (P29274 whole entry): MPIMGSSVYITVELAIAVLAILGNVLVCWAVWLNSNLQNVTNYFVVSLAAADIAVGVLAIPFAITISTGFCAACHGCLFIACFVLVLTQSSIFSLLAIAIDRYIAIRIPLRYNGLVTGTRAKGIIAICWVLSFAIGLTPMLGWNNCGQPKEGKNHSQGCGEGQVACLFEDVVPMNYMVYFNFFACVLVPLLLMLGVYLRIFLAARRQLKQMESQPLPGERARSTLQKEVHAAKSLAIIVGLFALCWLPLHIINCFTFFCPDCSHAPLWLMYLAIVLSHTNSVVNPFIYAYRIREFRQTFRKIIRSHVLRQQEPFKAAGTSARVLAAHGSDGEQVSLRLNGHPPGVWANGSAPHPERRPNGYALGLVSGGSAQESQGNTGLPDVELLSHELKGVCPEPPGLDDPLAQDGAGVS

Ratio [1]: 178
Ki [7]: 802 nM
Ki [8]: 48 nM
Ratio [5]: 2970
Ki [9]: 576 nM
Ki [10]: 0.27 nM
SMILES: CCn1cc2c(nc(NC(=O)Nc3ccc4c(c3)OCO4)n3nc(-c4ccco4)nc23)n1

Ratio [1]: > 333
Ki [15]: 30 nM
Ki [16]: > 10000 nM
Ki [17]: > 10000 nM
Ratio [5]: > 333
Ki [18]: 305 nM
SMILES: CCCn1cc2c(nc(NC(=O)Nc3ccc(S(=O)(=O)O)cc3)n3nc(-c4ccco4)nc23)n1

Ratio [1]: 313
Ki [19]: 160 nM
Ki [20]: 0.8 nM
IC50 [21]: 7.8 nM
Ki [22]: 251 nM
Ratio [5]: 625
Ki [23]: 500 nM
SMILES: COc1cccc(NC(=O)Nc2nc3nn(C)cc3c3nc(-c4ccco4)nn23)c1

Second part, the molecule before the results:

SMILES: CCCn1cc2c(nc(NC(=O)Nc3ccc(C(F)(F)F)cc3)n3nc(-c4ccco4)nc23)n1
Ratio [1]: 267
Ki [2]: 400 nM
Ki [3]: 34 nM
Ki [4]: 0.51 nM
Ratio [5]: 784
Ki [6]: 136 nM

SMILES: CCCCn1cc2c(nc(NC(=O)Nc3ccccc3OC)n3nc(-c4ccco4)nc23)n1
Ratio [1]: 219
Ki [11]: 91 nM
Ki [12]: 200 nM
Ratio [5]: 351
Ki [13]: 0.57 nM
Ki [14]: 125 nM

SMILES: CCCn1cc2c(nc(NC(=O)Nc3ccccc3Cl)n3nc(-c4ccco4)nc23)n1
Ratio [1]: 86
Ki [24]: 61 nM
Ki [25]: 0.71 nM
Ki [26]: 121 nM
Ki [27]: 300 nM
Ratio [5]: 423
